From ChEMBL document CHEMBL1909620, “The development of N-α-(2-carboxyl)benzoyl-N(5)-(2-fluoro-1-iminoethyl)-l-ornithine amide (o-F-amidine) and N-α-(2-carboxyl)benzoyl-N(5)-(2-chloro-1-iminoethyl)-l-ornithine amide (o-Cl-amidine) as second generation protein arginine deiminase (PAD) inhibitors” (J Med Chem, 2011)
Active and inactive are the calls of the source. No cut-off for these calls is given here.

Assays:
[1] = molecular target: Protein-arginine deiminase type-4 (Homo sapiens, UniProt Q9UM07); experiment: Irreversible inhibition of PAD4 assessed as hydrolysis of benzoyl-L-arginine ethyl ester preincubated for 15 mins measured after 15 mins by fluorometric analysis
Chain of Protein-arginine deiminase type-4 (Q9UM07 whole entry): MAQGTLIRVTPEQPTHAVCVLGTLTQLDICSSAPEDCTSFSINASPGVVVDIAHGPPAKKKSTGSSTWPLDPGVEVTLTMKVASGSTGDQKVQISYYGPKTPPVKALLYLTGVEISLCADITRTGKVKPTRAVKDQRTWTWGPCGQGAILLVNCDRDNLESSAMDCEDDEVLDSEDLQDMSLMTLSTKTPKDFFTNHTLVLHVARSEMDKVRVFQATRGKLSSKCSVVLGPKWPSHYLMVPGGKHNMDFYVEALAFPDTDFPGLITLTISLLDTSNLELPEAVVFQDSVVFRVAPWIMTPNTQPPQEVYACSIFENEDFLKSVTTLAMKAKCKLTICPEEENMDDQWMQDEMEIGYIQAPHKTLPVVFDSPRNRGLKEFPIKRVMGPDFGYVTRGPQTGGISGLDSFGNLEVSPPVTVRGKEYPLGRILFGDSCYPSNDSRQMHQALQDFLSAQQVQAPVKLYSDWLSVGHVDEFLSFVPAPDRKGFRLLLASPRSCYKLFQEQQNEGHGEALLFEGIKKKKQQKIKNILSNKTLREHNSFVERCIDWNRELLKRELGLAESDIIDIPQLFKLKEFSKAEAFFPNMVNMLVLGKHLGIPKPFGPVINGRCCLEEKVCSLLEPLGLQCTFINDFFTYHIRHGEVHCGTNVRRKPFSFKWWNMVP

HL-60 [2] = experiment: Potentiation of doxorubicin-induced cytotoxicity against human HL60 cells assessed as reduction in cell viability at 0.1 to 1 uM after 24 hrs by MTT assay relative to control; format: functional
Summary of the method: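 HL60 cells (RPMI 1640, 10% FBS, 37 °C, 5% CO2) were exposed for 24 h to doxorubicin alone or together with inhibitor at fixed levels. Viability was read by MTT assay as percent of control absorbance, run in triplicate. Doxorubicin EC50 came from dose-response fits. Interaction was scored by the additive model: observed/expected ratio <0.8 synergistic, 0.8–1.2 additive.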

HL-60 [3] = experiment: Cytotoxicity against human HL60 cells assessed as reduction in cell viability after 24 hrs by MTT assay relative to control; format: functional, cell-based; conditions: HL-60, 24 h
Summary of the method: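 HL60 cells grown in RPMI 1640 with 10% FBS and 1% penicillin-streptomycin at 37 °C, 5% CO2, used at 1 × 10^6 cells/mL. Compounds were added at 100 nM to 100 μM final and incubated 24 h. Viability was read by MTT-type assay as percent of control absorbance, with 1% Triton X-100 as the 100% kill control. Triplicates; EC50 from dose-response fit where possible.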

TK6 [4] = experiment: Induction of apoptosis in human TK6 cells assessed as late apoptotic cells at 50 ug/ml after 8 hrs by annexin V/propidium iodide staining method relative to control; format: functional
Summary of the method: (§1)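 TK6 human lymphoblastoid cells kept in exponential suspension culture in RPMI 1640 with 10% heat-inactivated calf serum, penicillin/streptomycin and 2 mmol/L L-glutamine at 37 °C, 5% CO2. Serum was cut to 1% 12 h before dosing at 50 μg/ml for the stated times. Cells were stained with Annexin V/propidium iodide and analysed as quadrant scatterplots.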

TK6 [5] = experiment: Induction of apoptosis in human TK6 cells assessed as necrotic cells at 50 ug/ml after 8 hrs by annexin V/propidium iodide staining method relative to control relative to control; format: functional; summary of the method: as §1
TK6 [6] = experiment: Induction of apoptosis in human TK6 cells assessed as viable cells at 50 ug/ml after 2 hrs by annexin V/propidium iodide staining method relative to control; format: functional; conditions: TK6, 2 h, read-out: Activity; summary of the method: as §1
TK6 [7] = experiment: Induction of apoptosis in human TK6 cells assessed as late apoptotic cells at 50 ug/ml after 2 hrs by annexin V/propidium iodide staining method relative to control; format: functional; summary of the method: as §1
TK6 [8] = experiment: Induction of apoptosis in human TK6 cells assessed as early apoptotic cells at 50 ug/ml after 8 hrs by annexin V/propidium iodide staining method relative to control; format: functional; summary of the method: as §1
TK6 [9] = experiment: Induction of apoptosis in human TK6 cells assessed as necrotic cells at 50 ug/ml after 2 hrs by annexin V/propidium iodide staining method relative to control; format: functional; summary of the method: as §1
TK6 [10] = experiment: Induction of apoptosis in human TK6 cells assessed as viable cells at 50 ug/ml after 4 hrs by annexin V/propidium iodide staining method relative to control; format: functional; conditions: TK6, 4 h, read-out: Activity; summary of the method: as §1
TK6 [11] = experiment: Induction of apoptosis in human TK6 cells assessed as induction of PARP cleavage at 50 ug/ml measured up to 8 hrs by Western blotting; format: functional, cell-based
Summary of the method: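 TK6 cells were moved to 1% heat-inactivated calf serum RPMI 1640 12 h beforehand, then exposed to 50 μg/ml for time courses. PARP cleavage was detected by western blot with anti-PARP antibody, using GAPDH as loading control.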

TK6 [12] = experiment: Induction of apoptosis in human TK6 cells assessed as early apoptotic cells at 50 ug/ml after 4 hrs by annexin V/propidium iodide staining method relative to control; format: functional
TK6 [13] = experiment: Induction of apoptosis in human TK6 cells assessed as early apoptotic cells at 50 ug/ml after 2 hrs by annexin V/propidium iodide staining method relative to control; format: functional; summary of the method: as §1
TK6 [14] = experiment: Induction of apoptosis in human TK6 cells assessed as viable cells at 50 ug/ml after 8 hrs by annexin V/propidium iodide staining method relative to control; format: functional; conditions: TK6, 8 h, read-out: Activity; summary of the method: as §1
TK6 [15] = experiment: Induction of apoptosis in human TK6 cells assessed as necrotic cells at 50 ug/ml after 4 hrs by annexin V/propidium iodide staining method relative to control; format: functional; summary of the method: as §1
TK6 [16] = experiment: Induction of apoptosis in human TK6 cells assessed as late apoptotic cells at 50 ug/ml after 4 hrs by annexin V/propidium iodide staining method relative to control; format: functional; summary of the method: as §1
HL-60 [17] = experiment: Induction of human HL60 cell differentiation assessed as increase in PAD4 expression level at 10 uM after 6 hrs by Western blotting; format: functional, cell-based
HL-60 [18] = experiment: Induction of human HL60 cell differentiation assessed as increase in PAD4 expression level at 1 uM after 24 hrs by Western blotting; format: functional, cell-based
HL-60 [19] = experiment: Induction of human HL60 cell differentiation assessed as increase in PAD4 expression level at 1 to 10 uM by Western blotting; format: functional, cell-based; conditions: TDE = time-dependent effect
HL-60 [20] = experiment: Induction of human HL60 cell differentiation assessed as increase in PAD4 expression level at 1 uM after 12 hrs by Western blotting; format: functional, cell-based
HL-60 [21] = experiment: Induction of human HL60 cell differentiation assessed as increase in PAD4 expression level after 24 hrs by Western blotting; format: functional, cell-based
[22] = molecular target: T1, Protein-arginine deiminase type-1 (Homo sapiens, UniProt Q9ULC6); experiment: Irreversible inhibition of PAD1 assessed as hydrolysis of benzoyl-L-arginine ethyl ester preincubated for 15 mins measured after 15 mins by fluorometric analysis
T1 sequence (Q9ULC6 whole entry): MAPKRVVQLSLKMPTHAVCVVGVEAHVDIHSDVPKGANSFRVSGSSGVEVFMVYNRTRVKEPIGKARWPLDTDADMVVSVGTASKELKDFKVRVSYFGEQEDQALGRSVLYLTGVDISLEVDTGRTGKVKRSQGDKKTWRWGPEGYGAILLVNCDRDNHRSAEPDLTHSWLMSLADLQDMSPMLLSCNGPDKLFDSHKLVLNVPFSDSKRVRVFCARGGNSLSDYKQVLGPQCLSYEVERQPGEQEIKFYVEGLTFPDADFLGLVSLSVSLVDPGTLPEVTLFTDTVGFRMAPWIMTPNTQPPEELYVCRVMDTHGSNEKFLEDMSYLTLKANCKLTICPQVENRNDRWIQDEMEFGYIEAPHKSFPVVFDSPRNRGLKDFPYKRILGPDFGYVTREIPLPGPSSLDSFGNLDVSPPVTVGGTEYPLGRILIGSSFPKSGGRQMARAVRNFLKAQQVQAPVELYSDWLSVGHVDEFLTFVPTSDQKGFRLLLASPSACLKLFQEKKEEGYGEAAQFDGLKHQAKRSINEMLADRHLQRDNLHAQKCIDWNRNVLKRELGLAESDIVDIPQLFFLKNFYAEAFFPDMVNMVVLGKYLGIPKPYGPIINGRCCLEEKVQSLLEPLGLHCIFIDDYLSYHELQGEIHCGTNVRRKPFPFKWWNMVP

[23] = molecular target: T2, Protein-arginine deiminase type-3 (Homo sapiens, UniProt Q9ULW8); experiment: Irreversible inhibition of PAD3 assessed as hydrolysis of benzoyl-L-arginine ethyl ester preincubated for 15 mins measured after 15 mins by fluorometric analysis
T2 sequence (Q9ULW8 whole entry): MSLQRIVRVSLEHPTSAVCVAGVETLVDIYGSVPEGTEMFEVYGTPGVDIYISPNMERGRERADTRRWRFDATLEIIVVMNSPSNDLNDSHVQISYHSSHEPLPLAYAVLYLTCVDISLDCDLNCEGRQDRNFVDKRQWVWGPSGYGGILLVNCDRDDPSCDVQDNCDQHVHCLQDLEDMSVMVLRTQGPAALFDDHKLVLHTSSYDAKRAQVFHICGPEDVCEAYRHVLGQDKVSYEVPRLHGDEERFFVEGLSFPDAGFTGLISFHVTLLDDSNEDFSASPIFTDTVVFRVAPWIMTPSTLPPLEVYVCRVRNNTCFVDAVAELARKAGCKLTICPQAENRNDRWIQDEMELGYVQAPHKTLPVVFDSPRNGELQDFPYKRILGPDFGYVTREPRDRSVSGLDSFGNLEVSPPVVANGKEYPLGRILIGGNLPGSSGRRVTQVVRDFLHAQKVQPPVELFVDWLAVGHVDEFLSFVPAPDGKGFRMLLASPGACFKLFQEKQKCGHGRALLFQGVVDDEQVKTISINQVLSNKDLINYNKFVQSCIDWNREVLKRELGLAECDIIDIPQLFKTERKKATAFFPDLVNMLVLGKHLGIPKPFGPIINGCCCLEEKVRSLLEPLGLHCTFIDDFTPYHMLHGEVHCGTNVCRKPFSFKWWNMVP

[24] = molecular target: Protein-arginine deiminase type-2 (Homo sapiens, UniProt Q9Y2J8); experiment: Irreversible inhibition of PAD2 assessed as hydrolysis of benzoyl-L-arginine ethyl ester preincubated for 15 mins measured after 15 mins by fluorometric analysis
Chain of Protein-arginine deiminase type-2 (Q9Y2J8 whole entry): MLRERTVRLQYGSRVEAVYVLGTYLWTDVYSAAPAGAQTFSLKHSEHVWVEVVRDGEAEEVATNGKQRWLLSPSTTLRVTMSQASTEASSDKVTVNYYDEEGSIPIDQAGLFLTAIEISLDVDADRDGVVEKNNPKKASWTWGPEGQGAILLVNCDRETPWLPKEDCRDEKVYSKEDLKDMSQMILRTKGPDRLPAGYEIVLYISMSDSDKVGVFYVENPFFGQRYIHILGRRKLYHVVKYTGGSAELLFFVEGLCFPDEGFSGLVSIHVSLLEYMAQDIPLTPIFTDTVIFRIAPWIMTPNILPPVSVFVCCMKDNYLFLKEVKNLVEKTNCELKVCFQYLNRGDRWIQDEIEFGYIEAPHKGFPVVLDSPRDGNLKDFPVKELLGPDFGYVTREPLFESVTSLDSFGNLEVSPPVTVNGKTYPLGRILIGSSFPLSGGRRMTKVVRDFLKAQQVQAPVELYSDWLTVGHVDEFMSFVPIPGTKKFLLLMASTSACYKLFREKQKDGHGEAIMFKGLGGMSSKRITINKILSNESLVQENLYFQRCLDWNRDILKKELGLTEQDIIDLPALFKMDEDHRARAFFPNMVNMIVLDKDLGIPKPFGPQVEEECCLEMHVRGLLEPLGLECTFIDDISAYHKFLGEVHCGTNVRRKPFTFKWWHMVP

In the case of N=C(CF)NCc1ccccc1, the IC50 [1] is reported as over 1000 µM.

For COc1cccc2c1C(=O)c1c(O)c3c(c(O)c1C2=O)C[C@@](O)(C(=O)CO)C[C@@H]3O[C@H]1C[C@H](N)[C@H](O)[C@H](C)O1 [DOXORUBICIN], the “fold change (FC)” value (HL-60 [2]) was 6 and the EC50 (HL-60 [3]) was 2500 nM.

For N=C(CF)NCCCCNC(=O)c1ccccc1, the IC50 [1] was over 1000 µM.

Compound N=C(CCl)NCCC[C@H](NC(=O)c1ccccc1)C(N)=O.O=C(O)C(F)(F)F has an Activity (TK6 [4]) of 32.6%, an Activity (TK6 [5]) of 0.8% and a viability at 50 µg/mL (TK6 [6]) of 85.6%. It also gave an Activity (TK6 [7]) of 6.8%, an Activity (TK6 [8]) of 20.4% and an Activity (TK6 [9]) of 0.1%. For the same compound, the viability at 50 µg/mL (TK6 [10]) was 78.8%, the Activity (TK6 [11]) was “Active” and the Activity (TK6 [12]) was 11.9%. It also gave an Activity (TK6 [13]) of 7.5%, a viability at 50 µg/mL (TK6 [14]) of 46.2% and an Activity (TK6 [15]) of 0.4%. For the same compound, the Activity (TK6 [16]) was 8.9%.

N=C(N)CF was tested, and the IC50 [1] was over 10000 µM.

Work on N=C(CF)NCCC[C@H](NS(=O)(=O)c1ccccc1)C(N)=O yielded an IC50 [1] of 500 µM.

N=C(CF)Nc1cccc([C@H](NC(=O)c2ccccc2)C(N)=O)c1 showed an IC50 [1] of 2100 µM.

Compound N=C(CF)NCCC[C@H](NC(=O)c1c[nH]cn1)C(N)=O has an IC50 [1] of 230 µM.

N=C(CF)NCc1ccc(C[C@H](NC(=O)c2ccccc2)C(N)=O)cc1 was tested, and the IC50 [1] was over 1000 µM.

With N=C(CF)Nc1cccc(C[C@H](NC(=O)c2ccccc2)C(N)=O)c1 the IC50 [1] was 310 µM.

With N=C(CCl)NCCC[C@H](NC(=O)c1ccccc1C(=O)O)C(N)=O the Activity (HL-60 [17]) was “Active”, the Activity (HL-60 [18]) was “Active” and the Activity (HL-60 [19]) was “tde”. For the same compound, the Activity (HL-60 [20]) was “Active” and the Activity (HL-60 [21]) was “Dose-dependent effect”.

Compound CCCNC(=N)CF has an IC50 [1] of over 1000 µM.

For N=C(CF)NCCC[C@H](NC(=O)c1ccccc1)C(N)=O, the IC50 [22] was 29 µM, the Ki [22] was 110 µM and the IC50 [23] was 367 µM. The Ki [23] was 293 µM.

For N=C(CF)NCCC[C@H](NC(=O)c1ccccc1C(=O)O)C(N)=O.O=C(O)C(F)(F)F, the Activity (TK6 [4]) was 11.9%, the Activity (HL-60 [17]) was “Active” and the Activity (TK6 [5]) was 0.3%. For the same compound, the Activity (HL-60 [18]) was “Active”, the IC50 [24] was at least 50 µM and the Activity (HL-60 [19]) was “tde”. It also gave a viability at 50 µg/mL (TK6 [6]) of 88%, an Activity (TK6 [7]) of 3.3% and an Activity (TK6 [8]) of 27.7%. The Activity (TK6 [9]) was 0.3%, the viability at 50 µg/mL (TK6 [10]) was 74.9% and the Activity (TK6 [11]) was “Active”. It also gave an Activity (TK6 [13]) of 8.3%, a viability at 50 µg/mL (TK6 [14]) of 60.1% and an Activity (TK6 [15]) of 0.3%. For the same compound, the Activity (HL-60 [20]) was “Active”, the Activity (TK6 [16]) was 4.8% and the Activity (HL-60 [21]) was “Dose-dependent effect”.

With N=C(CF)Nc1ccc(C[C@H](NC(=O)c2ccccc2)C(N)=O)cc1 the IC50 [1] was 310 µM.

N=C(CF)Nc1ccccc1 showed an IC50 [1] of over 500 µM.

With N=C(CF)NCCCCNS(=O)(=O)c1ccccc1 the IC50 [1] was over 1000 µM.
